Results taken from ChEMBL document CHEMBL3751768, “Synthesis and anti-tuberculosis activity of glycitylamines” (2016).

System: Mycobacterium tuberculosis
Assay: Antitubercular activity against […] after 7 days by alamar blue assay
Format: functional
Settings: 168 h
In short: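 M. bovis BCG stock, thawed with sonication/ice cycles, diluted to 8 × 10⁴ bacteria per mL in Tween albumin broth (Dubos/OADC). Compounds prepared in PBS (up to 5% DMSO) at double strength, filter-sterilised, serially diluted; tested in triplicate from […] start.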

Row | SMILES | MIC
1 | OC[C@H]1NC[C@H](O)[C@H]1O | > 3500 µM
2 | OC[C@@H]1NC[C@@H](O)[C@@H]1O | > 3500 µM
3 | NC1CCCCCCCCCCC1 | 680 µM
4 | O=C1OC[C@H]2[C@@H](O)[C@@H](O)CN12 | > 3500 µM
5 | OC[C@@H](O)[C@H](O)[C@H](O)CNC1CCCCCCCCCCC1 | 160 µM
6 | C=C[C@@H](O)[C@H](O)CNCc1ccccc1 | > 500 µg/mL
7 | OC[C@@H]1NC[C@H](O)[C@@H]1O | > 3500 µM
8 | C[C@H](O)[C@@H](O)[C@@H](O)[C@H](O)CNC1CCCCCCC1 | > 500 µg/mL
9 | C=C[C@@H](O)[C@@H](O)CNCCCCCCCC | 940 µM
10 | C=C[C@@H](O)[C@@H](O)CNCc1ccccc1 | > 500 µg/mL
11 | C=C[C@H](O)[C@@H](O)CNCc1ccccc1 | > 500 µg/mL
12 | C=C[C@@H](O)[C@@H](O)CN | > 3500 µM
13 | C=C[C@@H](O)[C@H](O)CNC(c1ccccc1)c1ccccc1 | 1600 µM
14 | C=C[C@@H](O)[C@@H](O)CNC(c1ccccc1)c1ccccc1 | 1600 µM
15 | C[C@H](O)[C@@H](O)[C@@H](O)[C@H](O)CNC1CCCCCCCCCCC1 | 680 µM
16 | O=C1OC[C@H]2[C@@H](O)CCN12 | > 3500 µM
17 | O=C1OC[C@H]2[C@@H](O)[C@H](O)CN12 | > 3500 µM
18 | C=C[C@@H](O)[C@H](O)CN(C)CCCCCCCCCCCCCCCC | 22 µM
19 | C=C[C@@H](O)[C@H](O)CNCCCCCCCC | 680 µM
20 | OC[C@@H]1NCC[C@@H]1O | > 3500 µM
21 | C=C[C@H](O)[C@@H](O)CNCCCCCCCC | 940 µM

Row | SMILES | MIC
22 | C=C[C@H](O)[C@@H](O)CNC(c1ccccc1)c1ccccc1 | 440 µM
23 | C=C[C@H](OC)[C@H](CNC(c1ccccc1)c1ccccc1)OC | 800 µM
24 | C=C[C@@H](O)[C@H](O)CNCCCCCCCCCCCCCCCC | 21 µM
25 | C=C[C@@H](O)[C@H](O)CNC[C@@H](O)[C@H](O)C=C | 2000 µM
26 | C[C@H](O)[C@H](O)[C@@H](O)[C@@H](O)CNC1CCCCCCC1 | > 500 µg/mL
27 | C=C[C@@H](O)[C@H](O)CN(CCCC)CCCC | > 500 µg/mL
28 | OC[C@@H](O)[C@H](O)[C@H](O)CNC1CCCCC1 | > 500 µg/mL
29 | C=C[C@@H](O)[C@H](O)CNC12CC3CC(CC(C3)C1)C2 | > 500 µg/mL
30 | C=C[C@@H](O)CCN | > 3500 µM
31 | C[C@H](O)[C@@H](O)[C@@H](O)[C@H](O)CNC1CCCCC1 | > 500 µg/mL
32 | O=C1OC[C@@H]2[C@H](O)[C@@H](O)CN12 | > 3500 µM
33 | OC[C@@H](O)[C@H](O)[C@H](O)CNC12CC3CC(CC(C3)C1)C2 | > 500 µg/mL
34 | C=C[C@@H](O)[C@H](O)CNC1CCCCCCCCCCC1 | 200 µM
35 | OC[C@@H](O)[C@H](O)[C@H](O)CNC1CCCCCCC1 | > 500 µg/mL
36 | C=C[C@H](O)[C@@H](O)CN | > 3500 µM
37 | C=C[C@@H](O)[C@H](O)CN | > 3500 µM
38 | C=C[C@@H](O)[C@H](O)CNCCCCCCCCCCCCCC | 45 µM
39 | NC(c1ccccc1)c1ccccc1 [AMINODIPHENYLMETHANE] | 1360 µM
40 | CC[C@@H](CO)NCCN[C@@H](CC)CO [ETHAMBUTOL] | 39 µM
41 | CCCCCCCCCCCCCCCCN [HEXADECYLAMINE] | 130 µM
42 | CCCCCCCCCCCCCCN [TETRADECYLAMINE] | 140 µM
